Broadly, the Ki is a dissociation constant, usually derived from enzyme kinetics or from competition with a known ligand. High values mean a looser hold on the target, low ones a stronger hold on the target. The term IC50 denotes the concentration at which inhibition is half-maximal. Lower therefore signals greater potency in that assay. As a reminder, the EC50 is the midpoint of the concentration-response curve.

Molecules are shown by their SMILES.

Test [1] in a line: Inhibition of HIV protease by fluorescence energy transfer assay. On the set-up: species or system Human immunodeficiency virus.
The subject of test [2] is Human immunodeficiency virus 1. Briefly: Antiviral activity against HIV1 LAI in human MT2 cells by MTT assay. It counts as functional, organism-based. Conditions: Human immunodeficiency virus 1, LAI. Background: Tetrazolium dyes change colour on reduction, which living cells bring about.
Test [3] concerns Human immunodeficiency virus 1. Briefly: Ratio of EC50 for multidrug-resistant HIV1 isolate G to EC50 for wild type HIV1 isolate ERS104pre. Type of test: functional. In short, it runs like this: (§1)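 Fold change is the EC50 against each multidrug-resistant isolate divided by the EC50 against HIV-1ERS104pre. EC50s came from PHA-stimulated PBMC with a p24 Gag production end point, run in duplicate or triplicate across three independent experiments.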

Test [4] deals with Human immunodeficiency virus 1. Briefly: Ratio of EC50 for multidrug-resistant HIV1 isolate C to EC50 for wild type HIV1 isolate ERS104pre. Type of test: functional. In short, it runs like this: as §1
In test [5] the test system is Human immunodeficiency virus 1. In words: Antiviral activity against multidrug-resistant HIV1 isolate G infected in PHA-stimulated PBMC assessed as inhibition of p24 […] protein. Type of test: functional, organism-based. Conditions: Human immunodeficiency virus 1, isolate G. In short, it runs like this: (§2)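 Clinical HIV-1 isolates were tested in PHA-stimulated peripheral blood mononuclear cells as targets, with inhibition of p24 Gag protein production as the end point. Each value was determined in duplicate or triplicate and derived from three independent experiments.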

Test [6] concerns Human immunodeficiency virus 1. In words: Ratio of EC50 for multidrug-resistant HIV1 isolate MM to EC50 for wild type HIV1 isolate ERS104pre. Type of test: functional. In short, it runs like this:
as §1

The test system of test [7] is Human immunodeficiency virus 1. In words: Antiviral activity against multidrug-resistant HIV1 isolate MM infected in PHA-stimulated PBMC assessed as inhibition of p24 […] protein. Type of test: functional, organism-based. Conditions: Human immunodeficiency virus 1, isolate MM. In short, it runs like this:
as §2

The subject of test [8] is Human immunodeficiency virus 1. Briefly: Antiviral activity against multidrug-resistant HIV1 isolate TM infected in PHA-stimulated PBMC assessed as inhibition of p24 […] protein. Type of test: functional, organism-based. The following applies: Human immunodeficiency virus 1, isolate TM. In outline: as §2
Test [9] has as its system Human immunodeficiency virus 1. Briefly: Antiviral activity against wild type HIV1 isolate ERS104pre infected in PHA-stimulated PBMC assessed as inhibition of p24 […] protein. Type of test: functional, organism-based. Conditions: Human immunodeficiency virus 1, isolate ERS104pre. In outline:
as §2

The subject of test [10] is Human immunodeficiency virus 1. Briefly: Antiviral activity against multidrug-resistant HIV1 isolate C infected in PHA-stimulated PBMC assessed as inhibition of p24 […] protein. Conditions: Human immunodeficiency virus 1, isolate C. It counts as functional, organism-based. In outline:
as §2

Test [11] deals with Human immunodeficiency virus 1. Briefly: Ratio of EC50 for multidrug-resistant HIV1 isolate TM to EC50 for wild type HIV1 isolate ERS104pre. It counts as functional. In short, it runs like this: as §1
In test [12] the test system is Human immunodeficiency virus 1. In words: Antiviral activity against atazanavir-resistant HIV1 NL4-3. It counts as functional, organism-based. Conditions: Human immunodeficiency virus 1, NL4-3.
The test system of test [13] is Human immunodeficiency virus 1. In words: Antiviral activity against saquinavir-resistant HIV1 NL4-3. It counts as functional, organism-based. Conditions: Human immunodeficiency virus 1, NL4-3.
The subject of test [14] is Human immunodeficiency virus 1. In words: Antiviral activity against nelfinavir-resistant HIV1 NL4-3. It counts as functional, organism-based. Conditions: Human immunodeficiency virus 1, NL4-3.
The subject of test [15] is Human immunodeficiency virus 1. In words: Antiviral activity against ritonavir-resistant HIV1 NL4-3. It counts as functional, organism-based. Conditions: Human immunodeficiency virus 1, NL4-3.
In test [16] the test system is Human immunodeficiency virus 1. In words: Antiviral activity against amprenavir-resistant HIV1 NL4-3. Type of test: functional, organism-based. Conditions: Human immunodeficiency virus 1, NL4-3.
Test [17] concerns Human immunodeficiency virus 1. In words: Antiviral activity against lopinavir-resistant HIV1 NL4-3. Conditions: Human immunodeficiency virus 1, NL4-3. Type of test: functional, organism-based.
In test [18] the test system is Human immunodeficiency virus 1. In words: Antiviral activity against indinavir-resistant HIV1 NL4-3. Type of test: functional, organism-based. The following applies: Human immunodeficiency virus 1, NL4-3.

`Nc1ccc(S(=O)(=O)N(C[C@@H]2COC(=O)N2)C[C@@H](O)[C@H](Cc2ccccc2)NC(=O)O[C@H]2CO[C@H]3OCC[C@H]32)cc1` returned a Ki in test [1] of 0.31 nM.
In the case of `Nc1ccc(S(=O)(=O)N(C[C@H]2COC(=O)N2)C[C@@H](O)[C@H](Cc2ccccc2)NC(=O)O[C@H]2CO[C@H]3OCC[C@H]32)cc1`, in [2], the IC50 was more than 1000 nM. In [1], this molecule displayed a Ki of 0.24 nM.
For `COc1ccc(S(=O)(=O)N(C[C@@H]2COC(=O)N2)C[C@@H](O)[C@H](Cc2ccccc2)NC(=O)O[C@H]2CO[C@H]3OCC[C@H]32)cc1`, in [2], the midpoint of inhibition, the IC50, lay at 480 nM. Also, in test [1], the Ki is 0.28 nM.
Taken in the same sequence, the figures for `COc1ccc(S(=O)(=O)N(C[C@H]2COC(=O)N2)C[C@@H](O)[C@H](Cc2ccccc2)NC(=O)O[C@H]2CO[C@H]3OCC[C@H]32)cc1` were 310 nM and 0.035 nM.
For the molecule `CC(C)CN(C[C@@H](O)[C@H](Cc1ccccc1)NC(=O)O[C@H]1CCOC1)S(=O)(=O)c1ccc(N)cc1`, the “Ratio EC50” value in test [3] is given as 13; in test [4] it was 14; in test [6], 13; in test [11], 10. In addition, the concentration giving a half-maximal response (EC50) stood at 330 nM in test [5]; 320 nM in test [7]; 250 nM in test [8]; 25 nM in test [9]; 350 nM in [10].
`Nc1ccc(S(=O)(=O)N(C[C@@H]2CCC(=O)N2)C[C@@H](O)[C@H](Cc2ccccc2)NC(=O)O[C@@H]2C[C@@H]3CCO[C@@H]3C2)cc1` yielded a half-inhibitory concentration (IC50) in [2] of more than 1000 nM. The molecule also gave a Ki in test [1] of 1.27 nM.
`COc1ccc(S(=O)(=O)N(C[C@H]2CCC(=O)N2)C[C@@H](O)[C@H](Cc2ccccc2)NC(=O)O[C@@H]2C[C@@H]3CCO[C@@H]3C2)cc1`: the “Ratio EC50” value in test [3] worked out at 1; in test [4], 1; in test [6], 2; in test [11] it was 1. Besides, the concentration giving a half-maximal response (EC50) in [12] was determined as 36 nM; in test [5], 27 nM; in [13] it was 36 nM; in test [7], 42 nM; in [14] it was 36 nM; in test [8], 29 nM. For the same molecule, the EC50 is 36 nM in [15]; 36 nM in test [16]; 36 nM in test [17]; 28 nM in test [9]; 23 nM in test [10]; 36 nM in test [18]. Further, the IC50 in test [2] was determined as 26 nM.
For the molecule `COc1ccc(S(=O)(=O)N(C[C@@H]2CCC(=O)N2)C[C@@H](O)[C@H](Cc2ccccc2)NC(=O)O[C@@H]2C[C@@H]3CCO[C@@H]3C2)cc1`, the 50% inhibitory concentration (IC50) in test [2] is 230 nM. For the same molecule, the inhibitory constant (Ki) in [1] was 0.31 nM.
The matching figures for `Nc1ccc(S(=O)(=O)N(C[C@H]2CCC(=O)N2)C[C@@H](O)[C@H](Cc2ccccc2)NC(=O)O[C@H]2CO[C@H]3OCC[C@H]32)cc1`: more than 1000 nM and 0.85 nM.
`Nc1ccc(S(=O)(=O)N(C[C@@H]2CCC(=O)N2)C[C@@H](O)[C@H](Cc2ccccc2)NC(=O)O[C@H]2CO[C@H]3OCC[C@H]32)cc1` returned an inhibition constant (Ki) in test [1] of 0.28 nM.
`COc1ccc(S(=O)(=O)N(C[C@H]2CCC(=O)N2)C[C@@H](O)[C@H](Cc2ccccc2)NC(=O)O[C@H]2CO[C@H]3OCC[C@H]32)cc1` had an IC50 in [2] of 250 nM. In addition, the affinity in test [1], expressed as Ki, was 0.12 nM.
`COc1ccc(S(=O)(=O)N(C[C@@H]2CCC(=O)N2)C[C@@H](O)[C@H](Cc2ccccc2)NC(=O)O[C@H]2CO[C@H]3OCC[C@H]32)cc1`: in test [2], the concentration for half-maximal inhibition (IC50) was 480 nM. In test [1], affinity was put at a Ki of 0.85 nM.
The matching figures for `Nc1ccc(S(=O)(=O)N(C[C@H]2CCC(=O)N2)C[C@@H](O)[C@H](Cc2ccccc2)NC(=O)O[C@@H]2C[C@@H]3CCO[C@@H]3C2)cc1`: 600 nM and 0.31 nM.
Consider `CC(C)(C)NC(=O)[C@@H]1CN(Cc2cccnc2)CCN1C[C@@H](O)C[C@@H](Cc1ccccc1)C(=O)N[C@H]1c2ccccc2C[C@H]1O.O`, for which the “Ratio EC50” value in test [3] was 10; in test [4], more than 36; in test [6], more than 36; in test [11], more than 36. In addition, the half-maximal effective concentration (EC50) was 290 nM in test [5]; more than 1000 nM in [7]; more than 1000 nM in [8]; 28 nM in [9]; more than 1000 nM in [10].

Source of the values: ChEMBL document CHEMBL1136990, “Design of HIV-1 protease inhibitors with pyrrolidinones and oxazolidinones as novel P1'-ligands to enhance backbone-binding interactions with protease: synthesis, biological evaluation, and protein-ligand X-ray studies” (J Med Chem, 2009).
